Test results: paper PMC10288500 (ACS Bio & Med Chem Au, 2023)

Key:
TNF = details: read-out: EC50, inhibition of NF-κB; cited from earlier work
TRADD = assay: TRADD-induced NF-κB activation assay; type: cell-based; details: HEK293 cells overexpressing TRADD, 0.01 to 500 nM, without TNF
Method in brief: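 HEK293 (0.8 million/well, six-well) transfected with 1 μg NF-κB firefly reporter, 0.1 μg Renilla reporter, 1 μg TRADD plasmid and 0.4 μg empty vector (2.5 μg total); controls received empty vector instead of TRADD. Replated at 7500 cells/well after 3 h. Compound 0.01–500 nM or DMSO added 5 h later. Dual luciferase read 24 h post-treatment. Means ± SD, three experiments.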

[1] = Solubility by dynamic light scattering; type: physicochemical
HEK293 cells = assay: MTT cytotoxicity assay; type: cell-based; details: 0.0001 nM–10 μM, 24 h
Method in brief: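 HEK293 plated at 7500 cells/well and grown 24 h at 37 °C, 5% CO2. Exposed to compound 0.0001 nM–10 μM for 24 h at 37 °C. Viability read by MTT on a multimode plate reader.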

[2] = tested on: IL-1α-induced NF-κB activation; assay: IL-1α-induced NF-κB activation assay; type: cell-based; details: HEK293 cells, IL-1α 10 ng/mL, 0.01 to 500 nM, 24 h
Method in brief: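 HEK293 cells were transfected with NF-κB firefly/Renilla luciferase reporters and replated next day at 7500 cells/well in phenol red–free DMEM. Compound 0.01–500 nM or DMSO was incubated with or without IL-1α 10 ng/mL for 24 h at 37 °C. Sequential firefly and Renilla luminescence read with Dual-Glo reagents. Means ± SD of three experiments.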

TNFR2 = biological target: T1, TNFR2 (Homo sapiens, UniProt P20333); assay: RelB transcription factor activity assay; type: cell-based; details: HUVEC cells, 250 nM, densitometry
T1 sequence (P20333 23-461): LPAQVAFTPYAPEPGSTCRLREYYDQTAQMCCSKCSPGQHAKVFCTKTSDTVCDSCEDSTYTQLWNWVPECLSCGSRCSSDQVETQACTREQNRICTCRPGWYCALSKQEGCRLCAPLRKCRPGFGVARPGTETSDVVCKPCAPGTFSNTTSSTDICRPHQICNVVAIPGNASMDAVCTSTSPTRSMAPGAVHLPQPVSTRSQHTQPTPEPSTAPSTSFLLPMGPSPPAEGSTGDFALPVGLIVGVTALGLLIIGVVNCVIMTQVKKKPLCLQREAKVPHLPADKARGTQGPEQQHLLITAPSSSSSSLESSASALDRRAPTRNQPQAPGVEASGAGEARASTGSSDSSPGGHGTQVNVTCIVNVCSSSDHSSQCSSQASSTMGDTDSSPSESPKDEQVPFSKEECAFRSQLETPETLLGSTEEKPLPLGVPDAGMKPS
Method in brief: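 HUVEC grown on gelatin-coated dishes in EGM-2 with 2% FBS, plated 1 million/well overnight, then transfected with 0.5 μg membrane TNF plasmid. After 6 h, medium replaced and compound (250 nM) added overnight. Lysates in native buffer, BCA, SDS–PAGE, immunoblotted for RelB; bands quantified by densitometry.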

TNFR1 = biological target: T2, TNFR1 (Homo sapiens, UniProt P19438); assay: IκB degradation assay; type: cell-based; details: HEK293 cells, 0.01 to 500 nM
T2 sequence (P19438 30-455): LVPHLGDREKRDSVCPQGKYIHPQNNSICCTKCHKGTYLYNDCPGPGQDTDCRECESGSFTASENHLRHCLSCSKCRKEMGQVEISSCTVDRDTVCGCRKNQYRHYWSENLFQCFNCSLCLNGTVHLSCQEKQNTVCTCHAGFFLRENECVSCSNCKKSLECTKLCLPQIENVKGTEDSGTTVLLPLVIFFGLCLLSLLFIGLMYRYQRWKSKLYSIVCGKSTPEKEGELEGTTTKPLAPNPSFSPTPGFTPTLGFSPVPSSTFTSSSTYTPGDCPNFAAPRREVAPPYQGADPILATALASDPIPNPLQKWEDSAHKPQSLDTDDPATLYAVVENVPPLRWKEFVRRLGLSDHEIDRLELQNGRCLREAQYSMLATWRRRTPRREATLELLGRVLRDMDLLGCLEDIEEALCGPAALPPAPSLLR
Method in brief: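 HEK293 seeded at 0.4 million/mL in six-well plates overnight, then given compound 0.01–500 nM or DMSO for 2 h, then TNF 10 ng/mL for 30 min. Lysis in native buffer with protease inhibitor, 30 min on ice; BCA. 80 μg protein run on SDS–PAGE, immunoblotted for IκBα and β-actin. Bands quantified by densitometry (n = 3).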

aggregation by DLS at 200 μM [1]	effect on membrane TNF-TNFR2-induced activation of RelB (TNFR2)	extent of inhibition of TNF-induced IκB degradation (TNFR1)	SMILES	EC50 (TNF) [nM]	effect on TRADD-induced NF-κB activation (TRADD)	cytotoxicity (MTT) (HEK293 cells)	effect on IL-1α-induced NF-κB activation [2]
–	–	–	Cc1ccc(C)c(Cn2c(C(O)c3ccncc3)nc3ccc(-c4cnn(C)c4)cc32)c1 (stereo not shown) [UCB-9260]	250	–	–	–
aggregation	minimal effect	partially inhibited	COc1cc(C(=O)NS(=O)(=O)c2ccccc2C)ccc1Cc1cn(C)c2ccc(NC(=O)OC3CCCC3)cc12 [zafirlukast]	–	little effect	No appreciable cytotoxicity	failed to mitigate
